Screening results as filed in PubChem BioAssay.
Most compounds without a hit are left out; they make up all but 2.6% or so of the library.
rCAG binder: r(CAG) repeat RNA binding; inhibition, % at 3 µM; hit rate 1.3% among 370,000; TO-PRO-1 dye displacement fluorescence;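 active means inhibition above the plate cutoff, the mean of all test compounds on that plate plus 3 SD, cut at about 35% in these data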;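 further: 0% = DMSO alone and 100% = 100 µM mitoxantrone as full dye displacement; higher means more dye released from RNA so lower well fluorescence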
NadD inh: blocks S. aureus nicotinate mononucleotide adenylyltransferase | hit rate 0.78% among 360,000 | purified NadD enzyme, colorimetric absorbance read-out | inhibition, % at 20 µM; in the data active means inhibition above about 26%
ABHD5-PLIN5 inh: blocks binding of human ABHD5 to perilipin-5. Q00G26+Q8WTS1. Split G. princeps luciferase complementation, luminescence, 4 h. hit rate 0.78% among 360,000. inhibition, % at 4 µM;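 active means inhibition above the mean inhibition across every tested compound plus 3 SD, cut at about 22% in these data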;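 further: 0% = DMSO only wells and the 100% control is not disclosed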
Target sequence (Q00G26 whole entry, looked up): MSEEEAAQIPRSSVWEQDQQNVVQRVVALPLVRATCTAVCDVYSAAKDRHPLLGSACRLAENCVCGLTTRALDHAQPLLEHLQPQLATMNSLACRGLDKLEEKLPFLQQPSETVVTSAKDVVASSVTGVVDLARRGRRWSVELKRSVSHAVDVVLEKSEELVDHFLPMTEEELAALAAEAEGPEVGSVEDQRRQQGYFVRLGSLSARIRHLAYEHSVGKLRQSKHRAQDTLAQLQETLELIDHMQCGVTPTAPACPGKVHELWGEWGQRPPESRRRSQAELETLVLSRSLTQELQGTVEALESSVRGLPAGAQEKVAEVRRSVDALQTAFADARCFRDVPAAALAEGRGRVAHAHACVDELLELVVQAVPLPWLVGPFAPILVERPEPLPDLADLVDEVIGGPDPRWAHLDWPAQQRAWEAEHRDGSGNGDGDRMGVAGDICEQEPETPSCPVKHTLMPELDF
Target sequence (Q8WTS1 whole entry, looked up): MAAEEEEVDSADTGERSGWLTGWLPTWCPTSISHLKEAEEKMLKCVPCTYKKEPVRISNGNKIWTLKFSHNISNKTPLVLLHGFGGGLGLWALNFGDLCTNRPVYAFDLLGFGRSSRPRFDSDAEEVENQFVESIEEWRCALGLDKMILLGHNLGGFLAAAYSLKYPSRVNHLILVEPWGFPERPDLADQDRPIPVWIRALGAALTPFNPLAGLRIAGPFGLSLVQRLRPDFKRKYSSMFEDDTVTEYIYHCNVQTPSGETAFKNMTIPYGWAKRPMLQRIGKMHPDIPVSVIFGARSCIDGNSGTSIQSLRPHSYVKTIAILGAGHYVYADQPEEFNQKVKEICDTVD
HCV core dimer: HCV core protein dimerization inhibition | TR-FRET GST/Flag-core106 dimerization, 1536-well | inhibition, % at 5 µM | hit rate 0.33% among 300,000;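 active means inhibition above the mean of all tested compounds plus 3 SD, set per screening campaign, cut at about 45% in these data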
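System: GST/Flag-tagged HCV core106 proteins. Incubation: compound-protein-antibody incubation 4 h at 22.5 °C. Technique: HTRF with 340 nm excitation, 617/671 nm emission. Medium: KF-containing HEPES buffer, pH 7.45, DTT, CHAPS, BSA. Read-out: inhibition (%) from 671 over 617 nm ratio. Also added: Eu(K)-anti-GST 90 ng/mL plus XL665-anti-Flag 1 µg/mL.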
NadD inh conf: NadD (S. aureus) inhibition, single concentration confirmation. shares compounds with NadD inh. purified S. aureus NadD, colorimetric enzyme assay. hit rate 13% among 2,000. inhibition, % at 20 µM. AID 624309; in the data active means inhibition mostly above about 42%, no sharp cut-off; inactive means mostly below about 42%
* hit, by the source's call; x = not tested or not shown.

SMILES	rCAG binder	NadD inh	ABHD5-PLIN5 inh	HCV core dimer	NadD inh conf
N#CC1=C2SCN(c3ccccc3)CN2C(=O)CC1c1cccs1 (configuration not stated)	28.2	44.0*	-17.7	34.9	16.3
Cc1cccc(-n2nc(C(=O)Nc3ccccc3)n3c(=O)cc(-c4ccccc4)nc23)c1	-0.3	30.1*	3.7	5.3	-9.0
CCC(C)N(C(=O)CSc1nnc(-c2cc(OC)c(OC)c(OC)c2)o1)C(C)CC (configuration not stated)	-1.6	x	x	x	x
COc1ccc(CNC(=O)c2[nH]c(C(F)(F)F)nc2-c2ccccc2)cc1OC	3.1	-0.8	-0.8	x	x
Cc1cc(Br)c2c(c1)/C(=C/C(=O)c1cccs1)C(=O)N2	19.1	9.0	10.1	0.6	x
C=CCNc1nc(NCc2ccc(NC(C)=O)cc2)c2sc(-c3ccccc3)cc2n1	5.0	31.5*	21.2	x	21.5
C[C@@H]1OC(C2CCCCC2)N(C)[C@H]2C[C@H]3c4[nH]c5c(-c6ccc7c(c6)OCO7)cccc5c4CCN3C[C@@H]12 (some centres not stated)	8.3	x	x	x	x
Cc1ccc([N+](=O)[O-])cc1S(=O)(=O)Nc1cccc(-c2ccc(N3CCCC3)nn2)c1	32.2	43.8*	-4.3	25.5	54.5*
NC(=S)N/N=C/c1ccc(-c2ccc(Cl)c(Cl)c2)o1	34.3	39.5*	-14.7	36.7	12.4
O=C(Nc1ccc(N2CCCC2)cc1)c1ccc2ccccc2c1	1.2	33.6*	-0.9	13.5	11.8
CCOc1cc(/C=C2\NC(=S)N(c3c(C)n(C)n(-c4ccccc4)c3=O)C2=O)ccc1O	-6.7	-3.4	-3.4	-22.5	x
Cc1cc[n+](CC(=O)c2ccc(NC(=O)c3ccccc3)cc2)c2ccccc12	15.2	36.9*	5.9	0.5	-15.8
CC(C)(C)NC(=S)N1CCC2CC1c1c(Cl)cccc12 (configuration not stated)	3.2	-0.7	-3.6	x	x
O=CNn1cnc2c(oc3nc(-c4ccccc4)cc(-c4ccco4)c32)c1=O	13.8	35.8*	5.9	8.3	4.9
CCCCN(C)c1nc(C)nc2c1nnn2Cc1ccccc1	-0.5	x	x	x	x
CCOC(=O)CN1C(=O)S/C(=C/c2ccc(OC)c([N+](=O)[O-])c2)C1=O	4.0	-6.2	-0.2	9.1	x
CC(C)(C)c1ccc(CC(=O)N2CCC2(C)C(=O)NS(=O)(=O)c2ccc3c(c2)CCO3)cc1 (configuration not stated)	24.1	0.5	-5.6	x	x
Cc1noc(C)c1NC(=O)N(C)C[C@@H]1Oc2ncc(Br)cc2C(=O)N([C@@H](C)CO)C[C@@H]1C	1.9	3.0	-6.1	x	x
[O-][n+]1ccccc1C(O)CSc1ccccc1 (configuration not stated)	2.5	x	x	x	x
O=C(c1ccoc1)N1CCN(c2cc(-c3cccc(F)c3)nc3cc(-c4cccc(Cl)c4)nn23)CC1	6.3	45.3*	1.5	x	6.1
CCn1c2ccccc2c2cc(/C=N/n3c(-c4cc(C)[nH]n4)n[nH]c3=S)ccc21	21.2	61.7*	-6.7	12.6	63.5*
Cc1cccc(C)c1NC(=O)C1(C)CN(S(C)(=O)=O)CC(=O)N1Cc1cccs1 (configuration not stated)	2.3	x	-12.5	x	x
O=[N+]([O-])c1ccc(Cn2ccc3ccc(-c4ccc5ccn(Cc6ccccc6)c5c4)cc32)cc1	16.3	x	x	x	x
CC1(C(=O)N2CCCCC2)CCN1C(=O)C1(c2ccccc2)CC1 (configuration not stated)	-0.1	-6.2	-4.6	x	x
CCOC(=O)c1noc2c1CCC2	-0.1	x	-1.0	x	x
SMILES	rCAG binder	NadD inh	ABHD5-PLIN5 inh	HCV core dimer	NadD inh conf
COC(=O)[C@]12C[C@H](CC(=O)NCCc3ccccc3OC)C(=O)N(Cc3ccc4c(c3)OCO4)C1=C[C@H](COCc1ccccc1)O[C@@H]2C	7.1	x	x	x	x
CC(C)Oc1ccc2ccccc2c1CNC[C@H]1O[C@@H](n2ccc(=O)[nH]c2=O)[C@H](O)[C@@H]1O	1.4	-1.7	0.8	x	x
Cc1ccc(S(=O)(=O)N(C)[C@H]2C[C@H]3c4cc(N5CCOCC5)ccc4CCN3C[C@H]2[C@H](C)O)cc1	0.5	x	x	x	x
COc1cccc(CNC(=O)[C@H]2CCCN2C(=O)[C@H]2CCCN2C(=O)c2ccc(Cl)cc2)c1	1.6	x	x	x	x
C/C(CC1CC(COCC(C)C)OC1=O)=N\Nc1nc(-c2ccccc2)cs1 (configuration not stated)	21.4	28.2*	-17.0	33.5	12.7
COC(=O)c1ccc2c(=O)[nH]c(CN3c4ccccc4CC3C)nc2c1 (configuration not stated)	18.8	50.1*	4.1	24.8	6.4
O=C(CSc1nnc(-c2cc3ccccc3cc2O)n1Cc1ccco1)N1CCc2ccccc2C1	16.8	41.0*	6.5	14.2	53.6*
S=c1[nH]nc(-c2cc(-c3ccccc3)n[nH]2)n1/N=C/c1ccc(Cl)cc1	22.7	26.3*	-6.6	4.6	39.1
O=S(=O)(Nc1cccc(-c2ccc(N3CCCCCC3)nn2)c1)c1ccc(F)cc1	8.9	13.8	4.0	16.2	x
Cc1cc(-c2csc(N)n2)c(C)n1Cc1ccco1	18.1	30.6*	22.8*	2.4	2.1
O=S(=O)(Nc1cccc(-c2ccc(N3CCCCCC3)nn2)c1)c1ccccc1Cl	13.4	50.1*	-3.9	25.7	36.5
C=CCN(C)CC#CCCCCl	-0.1	x	x	x	x
NC(=O)COC(=O)c1c2c(nc3ccccc13)CCC2	10.6	0.0	-1.4	13.4	x
COc1ccc(-c2cc(CNc3nc(NC(C)C)nc4cc(-c5ccccc5)sc34)on2)cc1	8.2	34.3*	6.6	x	21.3
CCOC(OCC)P(=O)(CNC(c1ccccc1)(c1ccccc1)c1ccccc1)OCC (configuration not stated)	0.4	x	x	x	x
CCCCCn1c(NC(=O)c2ccco2)c(S(=O)(=O)c2ccc(C)cc2)c2nc3ccccc3nc21	17.9	13.7	-9.7	23.2	x
CC1Cc2ccccc2N1Cc1nc2scc(-c3cccs3)c2c(=O)[nH]1 (configuration not stated)	11.3	46.0*	0.4	55.2*	-4.5
CCOC(=O)C1CSCCS(=O)(=O)N1Cc1ccccc1F (configuration not stated)	-1.8	x	x	x	x
O=C1CC(=C2c3ccccc3-c3ccccc32)C(=O)N1CCN1CCN(c2ccccc2)CC1	14.1	38.2*	2.0	18.4	27.2
Cc1ccc(C(=O)/C=C/c2ccc(-c3ccc(C)cc3)o2)cc1	17.6	34.4*	13.9	31.5	4.4
